Data reported in PubChem BioAssay.
Inconclusive results are not listed.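 Rule for the calls, unless noted: active = RAM network inhibition above 8.4% in each of two replicates, 3 SD over the compound average; inconclusive = above 8.4% inhibition in only one replicate; inactive = 8.4% inhibition or less in each replicate.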

Legend:
[1] = OD615 S. cerevisiae growth inhibition, permissive medium, pilot counter-assay, permissive growth control for S. cerevisiae lifespan shortening project (AID 705;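 active = growth inhibition above 25% in both replicates, a cutoff set 3 SD above the mean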); conditions: OD615, 24 h, at 10 µM, hits give high values
Summary of the method: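 System: engineered DeaD yeast; Medium: permissive raffinose/galactose medium; Compound dosing: 10 µM single dose, 0.25% DMSO; Incubation: 4 h cell pre-growth, 24 h exposure at 30 °C; Technique: OD at 615 nm; Evaluation: growth inhibition from lowered OD615 after 24 h.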

[2] = Restrictive medium S. cerevisiae growth inhibition, OD615, pilot screen of yeast lifespan reduction project, restrictive growth control (AID 706;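 active = growth inhibition above a set limit, 3 SD over mean compound inhibition, in both replicates, cut at about 43% in these data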;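 note: modified DeaD lifespan yeast strain shifted to restrictive glucose medium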); conditions: OD615, 48 h, at 10 µM, hits give high values
Summary of the method: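 Material: modified S. cerevisiae; buffer or medium: CSMM-D glucose medium; doses: one concentration, 10 µM final, 0.25% DMSO; incubation: 48 h compound exposure at 30 °C; detection: optical density at 615 nm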

[3] = viability gain of MRP-1-high H69AR cells under doxorubicin, pilot screen, MRP-1 activator project, CellTiter-Glo, duplicate (AID 807;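 active = viability increase at or above a cutoff of the median across tested compounds plus 3 SD, cut at about 8.5% in these data, passing the limit was not always enough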;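 note: compound pretreatment 18-22 h then 72 h combined with doxorubicin; 0% = doxorubicin alone and 100% = vehicle without doxorubicin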); conditions: H69AR viability with doxorubicin, CellTiter-Glo luminescence; at 10 µM; hits give high values
[4] = growth suppression of beta-catenin knockout HCT116, pilot screen, human colon tumor cells (AID 823;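 active = cell viability at or below a set limit in both duplicate runs, the limit being the all-compound median minus 4 SD, cut at about 23% in these data, passing the limit was not always enough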;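 note: 0% = wells killed by 20 µM Hyamine and 100% = untreated DMSO cell wells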); conditions: CellTiter-Glo, 60 h, at 10 µM, hits give low values
[5] = growth suppression of PTEN-deleted HCT116, pilot screen, cell-based, HCT116 clonal line, CellTiter-Glo (AID 824;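 active = viability at or below 27.92% in each of two runs, the all-compound median minus 4 SD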;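 note: 0% = 20 µM Hyamine control and 100% = vehicle cell control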); conditions: 60 h, at 10 µM, hits give low values
[6] = inhibitors of the yeast RAM network, pilot screen, dse1pr::URA3 reporter, 5-FOA selection (AID 869;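 active = inhibition over a set limit, the all-compound mean plus 3 SD, in both replicate runs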;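 note: 0% = DMSO wells with no growth and 100% = 10 µM 1-NA-PP1 with full growth; RAM network block rescues cells from 5-FOA so hits raise OD615 growth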); conditions: S. cerevisiae dse1pr::URA3 5-FOA growth, OD615, 2 d; at 10 µM; hits give high values; strain carries analog-sensitive mutant Cbk1 kinase
[7] = RAM signaling pathway blockade in yeast – S. cerevisiae, Pdr1DBD-CYC8 efflux-inhibited sensitized strain, primary screen (AID 1298);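 note: 0% = DMSO untreated cells without growth and 100% = 10 µM 1-NA-PP1 full growth; higher means more yeast growth rescued from 5-FOA killing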; conditions: S. cerevisiae cbk1-as DSE1-URA3 strain, 5-FOA growth OD615, 2 d; at 50 µM; hits give high values

C=CCSc1nc2c(c(=O)[nH]1)C(C(C)C)C(C#N)=C(N)O2 (stereo not drawn)
inactive: growth inhibition [1] 0.845% | growth inhibition [2] 1.47% | viability increase [3] -2.3% | viability [4] 101% | viability [5] 101% | inhibition [6] 1.75% | RAM network inhibition [7] 1.88%

N#CC1=C(SCC(N)=O)NC(=O)CC1c1ccccc1Cl (stereo not drawn)
inactive: growth inhibition [1] -3.39% | growth inhibition [2] -17.1% | viability increase [3] -2.43% | viability [4] 98% | viability [5] 96.5% | inhibition [6] 0.635% | RAM network inhibition [7] -0.49%

O=C(NCc1ccco1)C1CCN(S(=O)(=O)c2cccc3cccnc23)CC1
inactive: growth inhibition [1] 5.31% | growth inhibition [2] 5.93% | viability increase [3] -2.72% | viability [4] 99.4% | viability [5] 93.8% | inhibition [6] 2.12% | RAM network inhibition [7] 2.63%

COc1ccc(N(CC(=O)Nc2ccc(C)cn2)S(=O)(=O)c2c(C)nn(C)c2C)cc1
inactive: growth inhibition [1] -17.5% | growth inhibition [2] -9.45% | viability increase [3] -1.95% | viability [4] 97.5% | viability [5] 96.2% | inhibition [6] 0.055% | RAM network inhibition [7] 5.27%

O=C1c2ccccc2C(Nc2ccc3c(c2)OCCO3)N1Cc1ccccc1 (stereo not drawn)
inactive: growth inhibition [1] -4.61% | growth inhibition [2] 8.43% | viability increase [3] -1.12% | viability [4] 88.7% | viability [5] 80.9% | inhibition [6] 0.61% | RAM network inhibition [7] 2.3%

CC1CCC(NC(=O)Cn2cc3c(n2)CCCC3)CC1 (stereo not drawn)
inactive: growth inhibition [1] -4.87% | growth inhibition [2] -6.18% | viability increase [3] 1.57% | viability [4] 110% | viability [5] 103% | inhibition [6] -0.485% | RAM network inhibition [7] 0.23%

O=C(NCc1ccc2c(c1)OCO2)Oc1ccccc1
inactive: growth inhibition [1] -1.34% | growth inhibition [2] 7.08% | viability increase [3] 0.33% | viability [4] 96.9% | viability [5] 101% | inhibition [6] 1.32% | RAM network inhibition [7] 2.53%

CN1CCN(S(=O)(=O)c2ccc3ccccc3c2)CC1
inactive: growth inhibition [1] -0.14% | growth inhibition [2] -1.93% | viability increase [3] -2.23% | viability [4] 103% | viability [5] 105% | inhibition [6] 2.92% | RAM network inhibition [7] 0.63%

COc1nc(NCCC2=CCCCC2)nc(OC)n1
inactive: growth inhibition [1] -12.2% | growth inhibition [2] 2.74% | viability increase [3] 2.72% | viability [4] 98.6% | viability [5] 99.4% | inhibition [6] 0.235% | RAM network inhibition [7] 3.01%

CC(C)n1c(C(O)c2ccc3c(c2)OCO3)nc2ccccc21 (stereo not drawn)
inactive: growth inhibition [1] -1.25% | growth inhibition [2] 0.5% | viability increase [3] 0.4% | viability [4] 94.8% | viability [5] 90.9% | inhibition [6] 0.905% | RAM network inhibition [7] 2.89%

O=C(O)CCCC(=O)N1CCc2cc(S(=O)(=O)N3CCc4ccccc43)ccc21
inactive: growth inhibition [1] -2.29% | growth inhibition [2] -2.17% | viability increase [3] -0.98% | viability [4] 90.7% | viability [5] 91.8% | inhibition [6] 1.98% | RAM network inhibition [7] 1.3%

CSc1nc2sc3c(c2c(=O)n1C)CCCC3
inactive: growth inhibition [1] 7.93% | growth inhibition [2] 8.89% | viability increase [3] -0.98% | viability [4] 99.9% | viability [5] 94.7% | inhibition [6] 0.695% | RAM network inhibition [7] 3.94%

CCC1Oc2ccc(C)cc2N(CC(=O)N2CCN(c3ccc(F)cc3)CC2)C1=O (stereo not drawn)
inactive: growth inhibition [1] 5.46% | growth inhibition [2] 11.1% | viability increase [3] -3.35% | viability [4] 90% | viability [5] 83.5% | inhibition [6] -0.495% | RAM network inhibition [7] -0.06%

COc1ccc(OC)c(C2=Nn3c(nnc3-c3ccncc3)SC2)c1
inactive: growth inhibition [1] 0.735% | growth inhibition [2] 11.2% | viability increase [3] -2.51% | viability [4] 78.1% | viability [5] 71.1% | inhibition [6] 0.84% | RAM network inhibition [7] 5.82%

CC1CCCN(c2ncnc3c2cnn3-c2ccc(Cl)cc2)C1 (stereo not drawn)
inactive: growth inhibition [1] -6.17% | growth inhibition [2] -16.3% | viability increase [3] 0.48% | viability [4] 76% | viability [5] 79.3% | inhibition [6] -1.04% | RAM network inhibition [7] 4.37%

CCOC(=O)c1[nH]c(C)c(C(=O)N(CC)CC)c1C
inactive: growth inhibition [1] -10.8% | growth inhibition [2] -5.69% | viability increase [3] 0.21% | viability [4] 97% | viability [5] 107% | inhibition [6] 1.27% | RAM network inhibition [7] -0.57%

CCCCn1c(CCCNC(=O)CC)nc2ccccc21
inactive: growth inhibition [1] 0.535% | growth inhibition [2] -5.98% | viability increase [3] -4.51% | viability [4] 94.2% | viability [5] 85.8% | inhibition [6] 1.65% | RAM network inhibition [7] 4.06%

CC(=O)NCC(=O)OCC(=O)c1ccc(C)cc1
inactive: growth inhibition [1] 1.93% | growth inhibition [2] -5.04% | viability increase [3] -0.54% | viability [4] 97.6% | viability [5] 94.9% | inhibition [6] 1.21% | RAM network inhibition [7] -0.06%

CCCS(=O)(=O)N1CCn2c(nc3ccccc32)C1
inactive: growth inhibition [1] 0.585% | growth inhibition [2] -2.62% | viability increase [3] -0.37% | viability [4] 106% | viability [5] 102% | inhibition [6] 2.19% | RAM network inhibition [7] 2.93%

CCN(CCCNC(=O)Cn1cc2c(n1)CCCC2)c1cccc(C)c1
inactive: growth inhibition [1] -4.97% | growth inhibition [2] 3.35% | viability increase [3] -3.77% | viability [4] 86% | viability [5] 81.5% | inhibition [6] 0.48% | RAM network inhibition [7] 4.45%

Cn1c(Cn2c(=O)sc3ccccc32)nnc1SCC(=O)Nc1cccc(Cl)c1
inactive: growth inhibition [1] -3.44% | growth inhibition [2] -16.1% | viability increase [3] -0.83% | viability [4] 99.6% | viability [5] 98.8% | inhibition [6] 2.58% | RAM network inhibition [7] 2.23%

O=C(Cn1cnc2c(nnn2-c2ccccc2)c1=O)N1CCOCC1
inactive: growth inhibition [1] -5.42% | growth inhibition [2] -7.92% | viability increase [3] 0.78% | viability [4] 104% | viability [5] 104% | inhibition [6] -0.26% | RAM network inhibition [7] 0.26%

COc1cc(NC(=O)c2c(-c3ccccc3Cl)noc2C)c2ncccc2c1
inactive: growth inhibition [1] -15.8% | growth inhibition [2] -18.1% | viability increase [3] -0.47% | viability [4] 60.2% | viability [5] 64.3% | inhibition [6] 2.6% | RAM network inhibition [7] 7.52%

CC1(C)CC(=O)N(CC(=O)O)c2ccccc2S1(=O)=O
inactive: growth inhibition [1] -4.39% | growth inhibition [2] 4.7% | viability increase [3] -0.77% | viability [4] 99.8% | viability [5] 96.3% | inhibition [6] 1.42% | RAM network inhibition [7] 4.48%
